Laboratory results from ChEMBL document CHEMBL4627334, “Design, synthesis and biological evaluation of 4-(pyridin-4-yloxy)benzamide derivatives bearing a 5-methylpyridazin-3(2H)-one fragment” (Bioorg Med Chem Lett, 2020).
Active and inactive are the calls of the source. No cut-off for these calls is given here.

What was measured:
[1] = test system: A549; experiment: Antiproliferative activity against human A549 cells assessed as reduction in cell viability after 72 hrs by MTT assay; type: functional, cell-based; details: A549, 72 h
Method in brief: (§1)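 Cells grown in DMEM/1640 with 10% FBS, seeded at about 4×10^3 per well and held 24 h at 37 °C, 5% CO2. Compounds diluted in medium or DMSO were added for 72 h, then MTT ([…]) was added for 3.5 h at 37 °C. Formazan was dissolved in DMSO and read at 492 nm against 630 nm. Triplicate wells, three runs, IC50 calculated.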

[2] = test system: HeLa; experiment: Antiproliferative activity against human HeLa cells assessed as reduction in cell viability after 72 hrs by MTT assay; type: functional, cell-based; method in brief: as §1
[3] = test system: MCF7; experiment: Antiproliferative activity against human MCF7 cells assessed as reduction in cell viability after 72 hrs by MTT assay; type: functional, cell-based; method in brief: as §1
[4] = target: Hepatocyte growth factor receptor (Homo sapiens, UniProt P08581); experiment: Inhibition of cMET (unknown origin) using FAM-labeled peptide as substrate pre-incubated for 5 to 10 mins followed by substrate addition and measured after 30 to 60 mins by mobility shift assay
[5] = test system: A549; experiment: Potency index, ratio of golvatinib IC50 to test compound IC50 for antiproliferative activity against human A549 cells; type: functional
[6] = test system: HeLa; experiment: Potency index, ratio of golvatinib IC50 to test compound IC50 for antiproliferative activity against human HeLa cells; type: functional
[7] = test system: MCF7; experiment: Potency index, ratio of golvatinib IC50 to test compound IC50 for antiproliferative activity against human MCF7 cells; type: functional
[8] = test system: HeLa; experiment: Antiproliferative activity against human HeLa cells assessed as inhibition of cell proliferation at 1.23 umol/L after 72 hrs by MTT assay relative to control; type: functional
Method in brief: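 Cells were cultured in medium with 10% FBS and seeded near 4×10^3 per well, 24 h before dosing. MTT (5 µg/mL) was added for 3.5 h at 37 °C, formazan dissolved in DMSO, and absorbance read at 492/630 nm.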

[9] = test system: HeLa; experiment: Induction of apoptosis in human HeLa cells assessed as cytoplasmic contraction at 1 to 5 ug/L after 12 hrs by acridine orange staining based assay; type: functional, cell-based
Method in brief: (§2)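 HeLa cells were treated at 1 and 5 µg/L for 12 h, then stained with acridine orange. Morphology was compared with untreated control cells, scoring cytoplasmic contraction, membrane swelling and apoptotic bodies.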

[10] = test system: HeLa; experiment: Induction of apoptosis in human HeLa cells assessed as membrane swelling at 1 to 5 ug/L after 12 hrs by acridine orange staining based assay; type: functional, cell-based; method in brief: as §2
[11] = test system: HeLa; experiment: Induction of apoptosis in human HeLa cells assessed as increase in apoptotic bodies at 1 to 5 ug/L after 12 hrs by acridine orange staining based assay; type: functional, cell-based; method in brief: as §2
[12] = test system: HeLa; experiment: Induction of apoptosis in human HeLa cells after 12 hrs by acridine orange staining based assay; type: functional, cell-based; method in brief: as §2
[13] = Homo sapiens, HeLa, 72 h, read-out: IC50
[14] = Homo sapiens, MCF7, 72 h, read-out: IC50

Hepatocyte growth factor receptor, sequence (P08581 whole entry): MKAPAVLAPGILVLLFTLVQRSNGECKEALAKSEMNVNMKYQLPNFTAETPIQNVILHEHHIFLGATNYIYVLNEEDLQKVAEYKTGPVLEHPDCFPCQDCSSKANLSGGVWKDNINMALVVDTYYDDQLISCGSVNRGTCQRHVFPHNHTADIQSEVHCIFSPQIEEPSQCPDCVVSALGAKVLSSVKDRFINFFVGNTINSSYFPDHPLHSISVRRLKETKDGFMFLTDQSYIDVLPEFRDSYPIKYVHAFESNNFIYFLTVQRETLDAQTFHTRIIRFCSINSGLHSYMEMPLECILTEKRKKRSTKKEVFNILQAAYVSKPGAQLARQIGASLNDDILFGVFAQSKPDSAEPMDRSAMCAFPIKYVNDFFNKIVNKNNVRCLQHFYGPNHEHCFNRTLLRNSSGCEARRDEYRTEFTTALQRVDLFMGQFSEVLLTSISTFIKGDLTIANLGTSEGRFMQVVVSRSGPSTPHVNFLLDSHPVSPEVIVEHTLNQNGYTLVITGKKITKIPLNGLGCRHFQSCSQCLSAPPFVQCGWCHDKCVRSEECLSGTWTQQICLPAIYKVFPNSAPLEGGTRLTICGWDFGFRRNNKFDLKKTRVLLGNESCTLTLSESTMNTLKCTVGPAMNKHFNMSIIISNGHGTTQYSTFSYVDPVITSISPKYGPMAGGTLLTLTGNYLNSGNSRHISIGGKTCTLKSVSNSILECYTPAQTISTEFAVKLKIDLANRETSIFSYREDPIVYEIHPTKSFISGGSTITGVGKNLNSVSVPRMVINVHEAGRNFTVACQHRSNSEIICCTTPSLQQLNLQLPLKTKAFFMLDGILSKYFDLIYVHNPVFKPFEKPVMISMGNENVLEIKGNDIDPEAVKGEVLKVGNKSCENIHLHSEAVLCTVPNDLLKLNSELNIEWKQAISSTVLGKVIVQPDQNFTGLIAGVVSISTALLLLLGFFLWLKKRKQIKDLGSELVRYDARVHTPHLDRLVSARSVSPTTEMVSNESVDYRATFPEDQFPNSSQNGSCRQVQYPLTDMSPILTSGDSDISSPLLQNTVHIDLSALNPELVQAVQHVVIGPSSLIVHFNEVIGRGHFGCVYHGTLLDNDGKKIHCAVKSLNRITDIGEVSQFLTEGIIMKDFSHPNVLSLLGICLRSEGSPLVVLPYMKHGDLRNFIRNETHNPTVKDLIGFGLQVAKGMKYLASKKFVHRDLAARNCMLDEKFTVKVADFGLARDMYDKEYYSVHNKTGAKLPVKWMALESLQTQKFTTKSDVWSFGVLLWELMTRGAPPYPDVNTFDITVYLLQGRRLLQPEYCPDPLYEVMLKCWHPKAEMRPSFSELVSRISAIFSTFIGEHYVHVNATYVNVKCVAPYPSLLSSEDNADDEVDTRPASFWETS

IC50 [1] | IC50 [2, 13] | IC50 [3, 14] | Compound | also measured
9.24 µM | 8 µM | 30 µM | CCCNC(=O)c1cc(Oc2ccc(NC(=O)c3nn(-c4cccc(C(F)(F)F)c4)c(=O)cc3C)cc2F)ccn1 | –
7.41 µM | 6.87 µM | 18.9 µM | CCNC(=O)c1cc(Oc2ccc(NC(=O)c3nn(-c4cccc(F)c4)c(=O)cc3C)cc2)ccn1 | –
10.2 µM | 11.8 µM | 45.8 µM | CNC(=O)c1cc(Oc2ccc(NC(=O)c3nn(-c4cccc(C(F)(F)F)c4)c(=O)cc3C)cc2F)ccn1 | –
6.83 µM | 4.25 µM | 8.23 µM | Cc1cc(=O)n(-c2ccc(Br)cc2F)nc1C(=O)Nc1ccc(Oc2ccnc(C(=O)NCCCN3CCOCC3)c2)cc1 | IC50 [4]: > 10 µM
2.94 µM | 1.92 µM | 3.57 µM | Cc1ccc(-n2nc(C(=O)Nc3ccc(Oc4ccnc(C(=O)NCCCN5CCOCC5)c4)cc3)c(C)cc2=O)cc1 | IC50 [4]: > 10 µM
1.03 µM | 1.15 µM | 2.59 µM | Cc1cc(=O)n(-c2ccccc2OC(F)(F)F)nc1C(=O)Nc1ccc(Oc2ccnc(C(=O)NCCCN3CCOCC3)c2)cc1 | Activity [2]: Dose-dependent effect; Ratio IC50 [5]: 2.6 - 6.95; Ratio IC50 [6]: 2.6 - 6.95; Ratio IC50 [7]: 2.6 - 6.95; IC50 [4]: 0.807 µM; inhibition at 1.23 µM [8]: > 50%; Activity [9]: Active; Activity [10]: Active; Activity [11]: Active; Activity [12]: Dose-dependent effect
722 µM | 885 µM | – | Cc1cc(=O)n(-c2cccc(C(F)(F)F)c2)nc1C(=O)Nc1ccc(Oc2ccnc(C(=O)NCCc3cccs3)c2)cc1 | IC50 ([3]; mcf7): Not Active
10 µM | 10.7 µM | 40.6 µM | CCNC(=O)c1cc(Oc2ccc(NC(=O)c3nn(-c4cccc(C(F)(F)F)c4)c(=O)cc3C)cc2)ccn1 | –
2.5 µM | 1.65 µM | 5.21 µM | Cc1cc(=O)n(-c2cccc(C(F)(F)F)c2)nc1C(=O)Nc1ccc(Oc2ccnc(C(=O)NCCCN3CCOCC3)c2)cc1 | IC50 [4]: > 10 µM

The next lines start with the compound.

Compound | IC50 [1] | IC50 [2, 13] | IC50 [3, 14] | also measured
CCNC(=O)c1cc(Oc2ccc(NC(=O)c3nn(-c4ccc(Br)cc4F)c(=O)cc3C)cc2)ccn1 | 34.5 µM | – | 35.1 µM | IC50 ([2]; hela): Not Active
CCCNC(=O)c1cc(Oc2ccc(NC(=O)c3nn(-c4ccccc4OC(F)(F)F)c(=O)cc3C)cc2F)ccn1 | 4.22 µM | 3.69 µM | 7.42 µM | –
CCNC(=O)c1cc(Oc2ccc(NC(=O)c3nn(-c4ccccc4C)c(=O)cc3C)cc2)ccn1 | 34.8 µM | 27.3 µM | 44.3 µM | –
CNC(=O)c1cc(Oc2ccc(NC(=O)c3nn(-c4ccccc4Cl)c(=O)cc3C)cc2F)ccn1 | 11.8 µM | 9.87 µM | 136 µM | –
CNC(=O)c1cc(Oc2ccc(NC(=O)c3nn(-c4ccccc4)c(=O)cc3C)cc2F)ccn1 | 40.8 µM | – | – | IC50 ([2]; hela): Not Active; IC50 ([3]; mcf7): Not Active
Cc1cc(=O)n(-c2ccc(Br)cc2F)nc1C(=O)Nc1ccc(Oc2ccnc(C(=O)NCCc3cccs3)c2)cc1 | 585 µM | 387 µM | 969 µM | –
CCCNC(=O)c1cc(Oc2ccc(NC(=O)c3nn(-c4ccc(C)cc4)c(=O)cc3C)cc2F)ccn1 | 18 µM | 14.2 µM | 34.6 µM | –
CCCNC(=O)c1cc(Oc2ccc(NC(=O)c3nn(-c4cccc(F)c4)c(=O)cc3C)cc2F)ccn1 | 7.02 µM | 6.66 µM | 13.3 µM | –
CCCNC(=O)c1cc(Oc2ccc(NC(=O)c3nn(-c4ccc(Br)cc4F)c(=O)cc3C)cc2F)ccn1 | 235 µM | 53.5 µM | – | IC50 ([3]; mcf7): Not Active
CCNC(=O)c1cc(Oc2ccc(NC(=O)c3nn(-c4ccccc4OC(F)(F)F)c(=O)cc3C)cc2)ccn1 | 5.28 µM | 3.99 µM | 15.5 µM | –
Cc1cc(=O)n(-c2ccccc2OC(F)(F)F)nc1C(=O)Nc1ccc(Oc2ccnc(C(=O)NCCc3cccs3)c2)cc1 | 876 µM | 434 µM | – | IC50 ([3]; mcf7): Not Active
CCCNC(=O)c1cc(Oc2ccc(NC(=O)c3nn(-c4ccccc4C)c(=O)cc3C)cc2F)ccn1 | 25.7 µM | 24.6 µM | 39.6 µM | –
CCNC(=O)c1cc(Oc2ccc(NC(=O)c3nn(-c4ccc(C)cc4)c(=O)cc3C)cc2)ccn1 | 11.6 µM | 10.7 µM | 51.2 µM | –
Cc1ccc(-n2nc(C(=O)Nc3ccc(Oc4ccnc(C(=O)NCCc5cccs5)c4)cc3)c(C)cc2=O)cc1 | 965 µM | 660 µM | – | IC50 ([3]; mcf7): Not Active
CN1CCN(C2CCN(C(=O)Nc3cc(Oc4ccc(NC(=O)C5(C(=O)Nc6ccc(F)cc6)CC5)c(F)c4)ccn3)CC2)CC1 [GOLVATINIB] | 6.89 µM | 4.14 µM | 20.6 µM | inhibition at 1.23 µM [8]: 20%
